Screens (PubChem)
This is a sample that favours compounds with a hit; in the whole collection about 4.9% have one here.
STAT1 activator: STAT1 signaling activators, primary screen, cell-based, HTS, luciferase reporter; activation (% of control), % at 5.5 µM; AID 932, 2007; hit rate 2.6% among 200,000; NIH 3T3 STAT1-luciferase reporter, IFN-gamma, luminescence; 100% = IFN-gamma alone, no compound;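 active = activation above the screen-wide mean activation plus 3 SD, cut at about 130% in these data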;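 also: raw ratio to IFN-gamma control signal so 100% means no change and 0% no light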
STAT3 blocker: IL-6 driven STAT3 reporter inhibitors, primary screen, U3A cells, luciferase, luminescence, MLSCN library. IL-6 STAT3-luciferase reporter; host cell line lacks STAT1. inhibition, % at 5.5 µM. AID 862, 2007. hit rate 0.89% among 190,000;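 active = inhibition above the mean inhibition across all screened compounds plus 3 SD, cut at about 44% in these data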;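 also: 0% = DMSO only wells and 100% = 100 µM nifuroxazide control wells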
STAT1 inh: STAT1 signaling inhibitors, primary screen, cell-based, HTS, luciferase reporter. inhibition, % at 5.5 µM. hit rate 0.35% among 200,000. AID 920, 2007. NIH 3T3 STAT1-luciferase reporter, IFN-gamma, luminescence;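 active = inhibition above a set limit, the mean inhibition across all tested compounds plus 3 SD, cut at about 34% in these data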;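 also: 0% = IFN-gamma with DMSO and 100% = IFN-gamma with 300 µM nifuroxazide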
STAT3 act: IL-6 driven STAT3 reporter potentiators, primary screen, U3A cells, luciferase, luminescence, MLSCN library | IL-6 STAT3-luciferase reporter; 100% = signal with IL-6 EC80 alone | activation (% of control), % at 5.6 µM | hit rate 0.91% among 190,000 | AID 871, 2007;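 active = activation above the screen-wide mean of compound activation plus 3 SD, cut at about 130% in these data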;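 also: 0% = background luminescence of wells with medium and substrate only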
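Test system: human U3A cells carrying STAT3-luciferase construct; control set: IL-6-only wells as 100% reference; timing: compound pre-incubation 1 h before IL-6, then 6 h stimulation at 37 °C; also added: IL-6 stimulus at 33 ng/mL final; evaluation: % activation versus median of IL-6-stimulated wells; detection: reporter luminescence signal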
APP 5'UTR act: activators of APP 5'UTR luciferase reporter, primary screen, SH-SY5Y cells; SH-SY5Y APP 5'UTR luciferase reporter, luminescence; zero percent = DMSO vehicle wells; activation, % at 2 µM; hit rate 1% among 190,000; AID 1276, 2008;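 active = activation above a set limit, based on mean plus 3 SD of controls, cut at about 140% in these data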
NF-kB expr up: activators of NF-kB expression in neurons, primary screen, cell-based, HTS | human neuronal cells, NF-kB reporter expression; active compounds read high | AID 1239, 2008 | fold change at 12.5 µM | hit rate 1.6% among 190,000; in the data active = fold change above about 3.3
STAT1 act conf: STAT1 signaling activators, confirmation, cell-based, HTS, luciferase reporter | shares compounds with STAT1 activator | NIH 3T3 STAT1-luciferase reporter, IFN-gamma potentiation, luminescence; 100% = IFN-gamma EC80 alone, no compound | activation (% of control), % at 5.7 µM | hit rate 97% among 1,200;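 active = activation above a set limit carried over from the earlier primary STAT1 screen, cut at about 140% in these data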;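 also: simple ratio to median IFN-gamma plus DMSO wells so 0% means no light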
NFkB act: NF-kB reporter activators, TNF-alpha stimulated, counter-screen for STAT1 activator project, cell-based, HEK293T, luciferase luminescence | shares compounds with STAT1 activator | 100% = TNF-alpha with vehicle only | activation (% of control), % at 5.7 µM | hit rate 43% among 1,200;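 active = activation above the mean of solvent-only control wells plus 3 SD, set per campaign, cut at about 130% in these data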;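 also: TNF-alpha given at a submaximal dose yielding about 80% of full reporter signal; values are well signal over median control so 100% means no change and 0% no light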
STAT3 act 2: STAT3 reporter activation by STAT1 hits, confirmation, counter-screen for STAT1 activator project, U3A cells, luciferase, luminescence | activation (% of control), % at 5.7 µM | shares compounds with STAT1 activator | AID 1316, 2008 | hit rate 46% among 1,200 | IL-6; cells lack STAT1; 100 = IL-6 alone, no compound effect;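 active = activation above the solvent-only control well mean plus 3 SD, set per plate batch, cut at about 110% in these data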;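 also: 0% = no luminescence and 100% = median IL-6 plus DMSO wells; higher means more STAT3 reporter activation so hits are non-selective activators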
Numbers without * were called inactive; nt = no result given.

SMILES	STAT1 activator	STAT3 blocker	STAT1 inh	STAT3 act	APP 5'UTR act	NF-kB expr up	STAT1 act conf	NFkB act	STAT3 act 2
Cc1ccc(NC(=O)C(OC(=O)c2ccccc2Cl)c2ccccc2)cc1Cl (stereo not drawn)	96	-7	4	106	-15	1.1	nt	nt	nt
COc1ccc(N(CC(=O)NCCSc2ccccn2)S(C)(=O)=O)cc1	96	-4	4	104	6	1.1	nt	nt	nt
COc1ccc(/C=C/C(=O)Nc2ccccc2)cc1OC	152*	10	-53	95	80	2.9	163*	126	104
O=C(Oc1ccc2ccccc2c1Cl)N1CCCCCC1	174*	3	-81	102	133	5.1*	211*	118	141*
CN(C)S(=O)(=O)Oc1ccc(C(=O)Nc2cccc(C(F)(F)F)c2)cc1	87	23	13	86	26	0.91	nt	nt	nt
COc1cccc(C(=O)Nc2ccc(F)cc2F)c1	122	17	-23	90	32	1.9	nt	nt	nt
Cc1ccc2cc(CCNC(=O)c3cccs3)c(=O)[nH]c2c1C	165*	-3	-71	103	126	4*	187*	135*	110
COCCCN=C1NN=C(c2cc(C)n(Cc3ccccc3Cl)c2C)CS1	108	-9	-9	113	-76	1.3	nt	nt	nt
CC(=O)NC12CC3CC(C1)CC(C(=O)OCC(=O)c1ccc4c(c1)OCCO4)(C3)C2	161*	-9	-67	111	156*	3.1	212*	125	124*
Cc1ccc(S(=O)(=O)N(c2ccc(Br)cc2)C2C=CS(=O)(=O)C2)cc1 (stereo not drawn)	90	6	9	97	24	1.1	nt	nt	nt
O=C(Nc1ccc(/C=C/c2nc3ccccc3o2)cc1)c1c(F)cccc1F	175*	19	-82	87	208*	2.1	205*	131	105
CCc1ccc(-c2cc(C(F)(F)F)n3nc(C(=O)Nc4c(C)nn(Cc5ccc(F)cc5)c4C)cc3n2)s1	98	17	2	86	2	0.87	nt	nt	nt
CSc1cccc(NC(=O)/C=C/c2ccco2)c1	123	-4	-24	104	36	3.2	nt	nt	nt
Cc1ccc(-c2noc(/C=C/c3ccccc3)n2)cc1	117	10	-19	100	-14	2.1	nt	nt	nt
N/C(=N\OC(=O)c1cccs1)c1ccccc1	156*	-9	-63	106	83	1.9	161*	129	105
Cc1csc(NC(=O)CCCc2cccs2)n1	114	2	-16	102	14	1.8	nt	nt	nt
O=C(Nc1ccc2c(c1)Cc1ccccc1-2)c1ccco1	174*	18	-81	87	179*	4*	211*	139*	102
COc1ccc(NC(=O)COC(=O)CC2CC3CCC2C3)c([N+](=O)[O-])c1 (stereo not drawn)	87	9	15	94	-8	1.3	nt	nt	nt
